ChEMBL document CHEMBL5316332 (J Med Chem, 2023)
pKi: −log10 of the molar value. Activity calls are given as the source filed them. No cut-off for these calls is given here.

Target: T1, Bone morphogenetic protein receptor type-2 (Homo sapiens, UniProt Q13873)
T1 sequence (Q13873 whole entry): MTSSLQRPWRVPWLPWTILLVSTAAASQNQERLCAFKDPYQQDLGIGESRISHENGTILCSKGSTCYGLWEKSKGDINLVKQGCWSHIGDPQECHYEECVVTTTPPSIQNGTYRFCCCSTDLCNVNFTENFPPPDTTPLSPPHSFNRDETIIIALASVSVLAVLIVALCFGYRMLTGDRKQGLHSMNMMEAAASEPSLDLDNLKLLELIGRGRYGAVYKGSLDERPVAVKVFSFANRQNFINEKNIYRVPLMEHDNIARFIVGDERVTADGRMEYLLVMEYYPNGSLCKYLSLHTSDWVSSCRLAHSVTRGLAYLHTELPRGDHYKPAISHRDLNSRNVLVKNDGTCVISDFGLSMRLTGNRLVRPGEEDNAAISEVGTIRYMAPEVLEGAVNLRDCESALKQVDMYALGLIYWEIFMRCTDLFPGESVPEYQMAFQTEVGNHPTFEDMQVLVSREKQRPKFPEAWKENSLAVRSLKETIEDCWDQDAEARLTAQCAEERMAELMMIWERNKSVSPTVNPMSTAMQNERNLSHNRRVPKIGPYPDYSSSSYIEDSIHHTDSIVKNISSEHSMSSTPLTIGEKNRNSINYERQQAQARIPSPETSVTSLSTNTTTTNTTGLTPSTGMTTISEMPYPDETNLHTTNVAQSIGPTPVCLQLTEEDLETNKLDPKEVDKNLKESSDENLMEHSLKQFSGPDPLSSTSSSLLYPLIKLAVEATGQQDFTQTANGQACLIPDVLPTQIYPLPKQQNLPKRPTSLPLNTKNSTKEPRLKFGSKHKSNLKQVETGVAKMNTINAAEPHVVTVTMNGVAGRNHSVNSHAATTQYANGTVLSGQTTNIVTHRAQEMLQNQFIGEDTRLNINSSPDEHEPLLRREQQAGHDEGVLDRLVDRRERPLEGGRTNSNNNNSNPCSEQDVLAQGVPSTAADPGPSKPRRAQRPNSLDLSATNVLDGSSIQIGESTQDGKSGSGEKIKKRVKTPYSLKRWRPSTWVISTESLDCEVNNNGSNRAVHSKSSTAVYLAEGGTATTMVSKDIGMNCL
Assay: (§1) Inhibition of recombinant C-terminal 6His-tagged human BMPR2 (188 to 517 residues) expressed in Escherichia coli Rosetta assessed as apparent inhibition constant using ATP as substrate incubated for 30 mins by Morrison plot analysis
Conditions: read-out: Ki(app)
Outline: (§2)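 Purified His-tagged BMPR2 kinase domain with no peptide substrate (intrinsic ATPase). 10 μM ATP, 0.02% Tween-20, kinase buffer, 50 μL, enzyme level optimized for initial-velocity conditions. 30 min at 30 °C. Leftover ATP read by Kinase-Glo luminescence, with no-kinase controls. Kiapp from a modified Morrison equation fitted to normalized fractional activity, assuming no specific inhibition mode.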

Compound	pKi
COc1cnc(Nc2cccc(S(N)(=O)=O)c2)nc1N1CCNCC1	6.60
NS(=O)(=O)c1cccc(Nc2ncc(F)c(N3CCN(c4ccccc4)C(=O)C3)n2)c1	6.63
COc1cnc(Nc2cccc(S(N)(=O)=O)c2)nc1N1CC2CCC1CN2c1ccccc1 (configuration not stated)	6.51
COc1cnc(Nc2cccc(S(N)(=O)=O)c2)nc1N1CC(F)(c2ccccc2)C1	7.74
NS(=O)(=O)c1cccc(Nc2ncc(OC(F)F)c(N3CCN(c4ccccc4)C(=O)C3)n2)c1	< 6.70
COc1cnc(Nc2cccc(S(N)(=O)=O)c2)nc1N1CCN(c2ccccc2)CC1C(F)(F)F (configuration not stated)	6.37
CNC(=O)c1ccc2nc(-c3ccc4cnccc4c3)n([C@@H]3CC[C@@H](C(=O)NC)C3)c2c1	< 6.00
COc1cnc(Nc2cccc(S(N)(=O)=O)c2)nc1N1CC2CC1CN2c1ccccc1 (configuration not stated)	6.03

Target: T2, Bone morphogenetic protein receptor type-2 (Homo sapiens) (UniProt Q13873)
T2 sequence (whole entry): T1 sequence (Q13873 whole entry)
Assay: as §1
Conditions: not given
Outline: as §2

Compound	inhibition
NS(=O)(=O)c1cccc(Nc2ncc(C(F)(F)F)c(N3CCN(c4ccccc4)C(=O)C3)n2)c1	inactive
COc1cnc(Nc2ccccc2)nc1N1CCN(c2ccccc2)CC1	inactive

System: not listed separately
Assay: Metabolic stability in mouse liver microsomes assessed as intrinsic clearance per mg of protein at 2 uM and mesured upto 60 mins in presence of NADPH by UHPLC-MS analysis
Type: ADME, Microsome
Conditions: liver microsomes, read-out: CLH

Compound	microsomal intrinsic clearance at 2 µM [µL/min/mg]	microsomal CLint at 2 µM [µL/min/mg]
COc1cnc(Nc2cccc(S(N)(=O)=O)c2)nc1N1CCN(c2ccccn2)CC1	159	–
Cc1nnc2n1-c1ccc(Cl)cc1C(c1ccccc1)=NC2 [ALPRAZOLAM]	–	5

Same assay, conditions: microsomes, 1 h, 2 µM

Compound	microsomal intrinsic clearance [µL/min/mg]
COc1cnc(Nc2cccc(S(N)(=O)=O)c2)nc1N1CC(F)(c2ccccc2)C1	65

System: not listed separately
Assay: Metabolic stability in mouse liver microsomes assessed as half life at 2 uM and mesured upto 60 mins in presence of NADPH by UHPLC-MS analysis
Type: ADME, Microsome
Conditions: liver microsomes

Compound	half-life at 2 µM [min]
COc1cnc(Nc2cccc(S(N)(=O)=O)c2)nc1N1CCN(c2ccccn2)CC1	9

Same assay, conditions: microsomes, 1 h, 2 µM

Compound	t1/2 [min]
Cc1nnc2n1-c1ccc(Cl)cc1C(c1ccccc1)=NC2 [ALPRAZOLAM]	258
COc1cnc(Nc2cccc(S(N)(=O)=O)c2)nc1N1CC(F)(c2ccccc2)C1	21

System: not listed separately
Assay: Metabolic stability in human liver microsomes assessed as half life at 2 uM and mesured upto 60 mins in presence of NADPH by UHPLC-MS analysis
Type: ADME, Microsome
Conditions: liver microsomes

Compound	half-life at 2 µM [min]
COc1cnc(Nc2cccc(S(N)(=O)=O)c2)nc1N1CCN(c2ccccn2)CC1	43

Same assay, conditions: microsomes, 1 h, 2 µM

Compound	t1/2 [min]
Cc1sc2c(c1C)C(c1ccc(Cl)cc1)=N[C@@H](CC(=O)OC(C)(C)C)c1nnc(C)n1-2	14
Cc1nnc2n1-c1ccc(Cl)cc1C(c1ccccc1)=NC2 [ALPRAZOLAM]	620
COc1cnc(Nc2cccc(S(N)(=O)=O)c2)nc1N1CC(F)(c2ccccc2)C1	170

System: not listed separately
Assay: Metabolic stability in human liver microsomes assessed as intrinsic clearance per mg of protein at 2 uM and mesured upto 60 mins in presence of NADPH by UHPLC-MS analysis
Type: ADME, Microsome
Conditions: liver microsomes, read-out: CLH

Compound	microsomal intrinsic clearance at 2 µM [µL/min/mg]
COc1cnc(Nc2cccc(S(N)(=O)=O)c2)nc1N1CCN(c2ccccn2)CC1	32

Same assay, conditions: microsomes, 1 h, 2 µM

Compound	microsomal intrinsic clearance [µL/min/mg]
COc1cnc(Nc2cccc(S(N)(=O)=O)c2)nc1N1CC(F)(c2ccccc2)C1	8
